# Experimental data of several laboratories.
# Compare with care: the assays were run in different laboratories.
# Target: cAMP-dependent protein kinase catalytic subunit beta (PRKACB, Homo sapiens, UniProt P22694)
# Technique: competition with immobilised ligand
Compound,observed,tested at,remaining binding [%]
CNC(=O)Nc1ccc2c(c1)[C@@]1(CC2)OC(=O)N(CC(=O)N(Cc2ccc(F)cc2)[C@@H](C)C(F)(F)F)C1=O,cell-free assay,1 µM,100
COc1cnc(Nc2cccc(S(N)(=O)=O)c2)nc1N1CCN(c2ccccc2)CC1,binding,1 µM,85
COc1ccnn2ncc(-c3ccnc(N(C)C)n3)c12,binding,1 µM,95
NS(=O)(=O)c1cc(NC(=O)Cc2ccccc2)ccc1Oc1cccc(Cl)c1,cell-free assay,1 µM,100
O=C(NCC1CCOCC1)c1n[nH]cc1NC(=O)c1c(F)cccc1F,binding,1 µM,97
COc1cc(-c2cn(C3CCc4c(F)cccc4N(CC(F)(F)F)C3=O)nn2)ccc1-n1cnc(C)c1 (centres unmarked),cell-free assay,1 µM,95
O=C(c1ccc(Nc2ncc(Cl)c(-c3ccc(Cl)s3)n2)cc1)N1CCC(N2CCCC2)CC1,binding,1 µM,100
O=C(O)c1cc(-c2ccc(C3CCNCC3)cc2)c2ccc(-c3ccc(C(F)(F)F)cc3)cc2c1,cell-free assay,1 µM,100
O=C(c1ccc(Nc2ncc(Cl)c(-c3cc4ccccc4s3)n2)cc1)N1CCC(N2CCCC2)CC1,binding,1 µM,98
CN(CCCC(F)(F)F)c1nccc(-c2cnn3ncccc23)n1,binding,1 µM,100
FC(F)(F)Oc1cccc(-c2cnc3ccc(-c4ccncc4)nn23)c1,cell-free assay,5 µM,98
CC1CCCN1c1nccc(-c2cnn3ncccc23)n1 (centres unmarked),binding,1 µM,89
Nc1ncc2c(n1)-c1c([nH]c3ccc(C#CC4CC4)cc13)CCCC2,binding,1 µM,86
N[C@H]1CCN(c2nccc(-c3cnn4ncccc34)n2)C1,binding,1 µM,83
COc1ncc2cc3ccccc3nc2c1C#N,cell-free assay,5 µM,97
C[C@H]1CCN(c2nccc(-c3cnn4ncccc34)n2)C1,binding,1 µM,99
O=C(NCCCC1CCCCC1)c1ccc(CNC(=O)c2cnn(-c3ccccc3)c2C(F)(F)F)cc1,cell-free assay,0.1 µM,100
c1cnn2ncc(-c3ccnc(N4CCC45COC5)n3)c2c1,binding,1 µM,92
C[C@@H]1CN(c2cc(-c3n[nH]c4ccc(OC5(C)CC5)cc34)ncn2)C[C@H](C)O1,cell-free assay,0.1 µM,91
O=C(NCCCN1CCOCC1)c1ccc(Nc2ncc(Cl)c(-c3ccc(Cl)s3)n2)cc1,binding,1 µM,100
